Laboratory results as given in ChEMBL document CHEMBL1124785, “Synthesis, metabolism, and pharmacological activity of 3 alpha-hydroxy steroids which potentiate GABA-receptor-mediated chloride ion uptake in rat cerebral cortical synaptoneurosomes” (1990).

Experiments:
[1] = species on record: Rattus norvegicus; assay: Effect on the potentiation of muscimol-stimulated 36Cl- uptake in rat brain synaptoneurosomes; type: functional
How it was run: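 Cerebral cortex synaptoneurosomes from adult male Sprague-Dawley rats (180-200 g), homogenized in Tris-Hepes buffer pH 7.4 with salts and glucose, filtered and washed. Tubes held 1 mg protein. Steroid plus 3 μM muscimol preincubated 10 min at 30 °C, then 0.5 µCi 36Cl- added. Uptake stopped after 5 s with ice-cold picrotoxin buffer and filtered. Counted by scintillation, in quadruplicate; increase measured over muscimol alone.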

[2] = species on record: Rattus norvegicus; assay: Percent of total tritium in extracts of rat brain; type: functional
How it was run: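 Groups of four adult male Sprague-Dawley rats (240-260 g) received 100 μCi 3H-steroid in ethanol-saline by tail vein and were killed after 20 min. Brain was homogenized in chloroform/methanol (2:1) and the extract separated by HPLC (75% aqueous methanol) alongside unlabeled internal standards read at 280 nm. Fraction radioactivity was expressed as % of total brain tritium; means ± SE.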

[3] = tested on: Rattus norvegicus; assay: The recovery of radioactivity 20 min after administration of [3H]- labeled steroids to rat brain; type: functional, organism-based
How it was run: (§1)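 Adult male Sprague-Dawley rats (240-260 g), four per group, were given 100 μCi tritiated steroid by tail vein in ethanol-saline. Blood and brain were collected 20 min later and aliquots counted for radioactivity (dpm/mL plasma, dpm/g brain). The brain/plasma ratio was also taken; means ± SE.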

[4] = tested on: Rattus norvegicus; assay: The recovery of radioactivity 20 min after administration of [3H]- labeled steroids to rat plasma; type: functional, organism-based; how it was run: as §1

Row | SMILES | Potentiation [1] [nM/mg] | further results
1 | C[C@]12CC[C@@H](O)C[C@@H]1CC[C@@H]1[C@@H]2CC[C@]2(C)C(=O)CC[C@@H]12 [ANDROSTERONE] | 7 | 
2 | CC(=O)O[C@@H]1CC[C@@]2(C)[C@@H](CC[C@@H]3[C@@H]2CC[C@]2(C)[C@@H](C(C)=O)CC[C@@H]32)C1 | 2.57 | 
3 | CC(=O)[C@H]1CC[C@H]2[C@@H]3CCC4=CC(=O)CC[C@]4(C)[C@H]3CC[C@]12C [PROGESTERONE] | -1.8 | 
4 | C[C@]12CC[C@@H](O)C[C@@H]1CC[C@@H]1[C@@H]2CC[C@]2(C)[C@@H](C#N)CC[C@@H]12 | 13 | 
5 | CC1([C@H]2CC[C@H]3[C@@H]4CC[C@@H]5C[C@H](O)CC[C@]5(C)[C@H]4CC[C@]23C)OCCO1 | -0.96 | 
6 | C[C@]12CC[C@@H](O)C[C@H]1CC[C@@H]1[C@@H]2CC[C@]2(C)C(=O)CC[C@@H]12 [ETIOCHOLANOLONE] | 4.9 | 
7 | CC(=O)[C@H]1CC[C@H]2[C@@H]3CCC4=C[C@H](O)CC[C@]4(C)[C@H]3CC[C@]12C | 10.4 | 
8 | C[C@]12CC[C@@H](O)C[C@@H]1CC[C@@H]1[C@@H]2CC[C@]2(C)[C@@H](C(=O)COS(C)(=O)=O)CC[C@@H]12 | 7.9 | 
9 | CC(=O)[C@H]1CC[C@H]2[C@@H]3CC[C@H]4C[C@H](O)CC[C@]4(C)[C@H]3CC[C@]12C [BREXANOLONE] | 10.9 | Total tritium [2]: 50.4%; Recovery [3]: 342000 dpm ml-1; Recovery [4]: 176000 dpm ml-1
10 | CC(=O)O[C@@H]1CC[C@@]2(C)[C@@H](CC[C@@H]3[C@@H]2CC[C@]2(C)[C@@H](C(=O)CO)CC[C@@H]32)C1 | 0.48 | 
11 | C[C@]12CC=C3C(CC[C@H]4C[C@H](O)CC[C@]34C)C1CC[C@@H]2C(=O)CO (some centres undefined) | 1.4 | 
12 | C[C@]12CC[C@@H](O)C[C@@H]1CC[C@@H]1[C@@H]2CC[C@]2(C)[C@@H](C(=O)CO)CC[C@@H]12 | 13.1 | Total tritium [2]: 48.1%; Recovery [3]: 212000 dpm ml-1; Recovery [4]: 316000 dpm ml-1
13 | CC(=O)[C@H]1CCC2C3CC[C@H]4C[C@H](O)CC[C@]4(C)C3=CC[C@@]21C (some centres undefined) | 1.23 | 
14 | C[C@]12CC[C@@H](O)C[C@@H]1CC[C@@H]1[C@@H]2CC[C@]2(C)/C(=N\O)CC[C@@H]12 | -1.91 | 
15 | CC(=O)[C@H]1CC[C@H]2[C@@H]3CC[C@@H]4C[C@H](O)CC[C@]4(C)[C@H]3C[C@H](O)[C@]12C | -2.58 | 
16 | CC(=O)[C@H]1CCC2C3CCC4=C[C@@H](O)CC[C@]4(C)C3CC[C@@]21C (some centres undefined) | 1.43 | 

Row | SMILES | Potentiation [1] [nM/mg] | further results
17 | CC(=O)[C@@H]1CC[C@H]2[C@@H]3CC[C@H]4C[C@H](O)CC[C@]4(C)[C@H]3CC[C@]12C | 1.12 | 
18 | C[C@]12CCC(=O)C[C@@H]1CC[C@@H]1[C@@H]2CC[C@]2(C)C(C(=O)CO)CC[C@@H]12 (some centres undefined) | -1.95 | Total tritium [2]: 46.1%
19 | CC(=O)[C@H]1CC[C@H]2[C@@H]3CC[C@@H]4C[C@H](O)CC[C@]4(C)[C@H]3[C@H](O)C[C@]12C | 0.98 | 
20 | CC(=O)OCC(=O)[C@H]1CCC2C3CC[C@H]4C[C@H](O)CC[C@]4(C)C3=CC[C@@]21C (some centres undefined) | 0.34 | 
21 | CC1([C@H]2CC[C@H]3[C@@H]4CC[C@H]5C[C@H](O)CC[C@]5(C)[C@H]4CC[C@]23C)OCCO1 | 0.16 | 
22 | CC(=O)OCC(=O)[C@H]1CC[C@H]2[C@@H]3CC[C@H]4C[C@H](OC(C)=O)CC[C@]4(C)[C@H]3CC[C@]12C | 1.37 | 
23 | C[C@]12CC[C@@H](O)C[C@H]1CC[C@@H]1[C@@H]2CC[C@]2(C)[C@@H](C(=O)CO)CC[C@@H]12 | 7.7 | 
24 | CC(=O)C1CC[C@H]2[C@@H]3CC[C@H]4C/C(=N\O)CCC4(C)[C@H]3CCC12C (some centres undefined) | -3.26 | 
25 | CC(=O)C1CC[C@H]2[C@@H]3CC[C@H]4CC(=O)CC[C@]4(C)[C@H]3CC[C@]12C (some centres undefined) | 2.63 | Total tritium [2]: 40.6%
26 | COC(=O)[C@H]1CC[C@H]2[C@@H]3CC[C@H]4C[C@H](O)CC[C@]4(C)[C@H]3CC[C@]12C | 3.6 | 
27 | C[C@H](O)[C@H]1CC[C@H]2[C@@H]3CC[C@H]4C[C@H](O)CC[C@]4(C)[C@H]3CC[C@]12C | 1.97 | 
28 | CC(=O)OCC(=O)[C@H]1CC[C@H]2[C@@H]3CC[C@@H]4C[C@H](O)CC[C@]4(C)[C@H]3CC[C@]12C | 10.3 | 
29 | C[C@]12CC[C@@H](O)C[C@@H]1CC[C@@H]1[C@@H]2CC[C@]2(C)[C@H](C#N)CC[C@@H]12 | -2.1 | 
30 | CC(=O)OCC(=O)[C@H]1CC[C@H]2[C@@H]3CC[C@H]4C[C@H](O)CC[C@]4(C)[C@H]3CC[C@]12C | 12.2 | 
31 | CC(=O)[C@H]1CC[C@H]2[C@@H]3CC[C@H]4C[C@H](O)CC[C@]4(C)[C@H]3[C@H](O)C[C@]12C | 0.7 | 
